Several values for one entry are separate records, joined by “and”; a condition that tells them apart may be missing. Equal entries are not always repeated. Activity calls are given as the source filed them. No cut-off for these calls is given here.
Columns and labels:
[1] = Displacement of [3H]methyllycaconitine from chimeric alpha7nAChR Y195A mutant/5HT3A receptor in tsA201 cells; type: cell-based, Homo sapiens
Outline: (§1)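 tsA-201 cells transiently transfected with 4 µg WT or mutant α7/5-HT3A chimera and assayed 2 days later. Membranes washed twice at 50000g in 50 mM Tris-HCl pH 7.2. Incubated with 0.5 nM [3H]MLA and compound for 2.5 h at room temperature with shaking; nonspecific binding with 5 mM (S)-nicotine. PEI-soaked GF/C filtration, scintillation counting. Ki derived; duplicate, 3–7 experiments.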

[2] = Displacement of [3H]methyllycaconitine from chimeric alpha7nAChR R79A mutant/5HT3A receptor R79A mutant in tsA201 cells; type: cell-based, Homo sapiens; outline: as §1
[3] = target: T1, Neuronal acetylcholine receptor subunit alpha-7 (Homo sapiens, UniProt P36544); experiment: Displacement of [3H]methyllycaconitine from chimeric alpha7nAChR/5HT3A in tsA201 cells; type: cell-based
Target sequence in this assay (P36544 23-502 limits assumed): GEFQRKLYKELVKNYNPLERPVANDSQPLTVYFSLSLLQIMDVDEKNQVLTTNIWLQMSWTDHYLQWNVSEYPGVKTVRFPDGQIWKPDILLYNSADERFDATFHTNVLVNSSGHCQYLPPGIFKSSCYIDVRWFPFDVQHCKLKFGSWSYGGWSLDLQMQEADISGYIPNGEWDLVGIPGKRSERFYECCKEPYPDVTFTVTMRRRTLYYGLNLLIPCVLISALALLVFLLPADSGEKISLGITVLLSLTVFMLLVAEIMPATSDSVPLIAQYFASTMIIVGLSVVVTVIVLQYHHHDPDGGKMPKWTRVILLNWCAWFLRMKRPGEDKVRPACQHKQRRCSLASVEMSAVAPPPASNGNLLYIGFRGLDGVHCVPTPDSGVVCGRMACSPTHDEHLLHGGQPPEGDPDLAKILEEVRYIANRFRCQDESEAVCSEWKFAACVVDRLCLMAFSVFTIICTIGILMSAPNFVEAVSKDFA

[4] = target: T1, Neuronal acetylcholine receptor subunit alpha-7; experiment: Displacement of [3H]methyllycaconitine from alpha7 nAChR in tsA201 cells co-expressed with Ric3; type: cell-based
Target sequence in this assay (P36544 whole entry): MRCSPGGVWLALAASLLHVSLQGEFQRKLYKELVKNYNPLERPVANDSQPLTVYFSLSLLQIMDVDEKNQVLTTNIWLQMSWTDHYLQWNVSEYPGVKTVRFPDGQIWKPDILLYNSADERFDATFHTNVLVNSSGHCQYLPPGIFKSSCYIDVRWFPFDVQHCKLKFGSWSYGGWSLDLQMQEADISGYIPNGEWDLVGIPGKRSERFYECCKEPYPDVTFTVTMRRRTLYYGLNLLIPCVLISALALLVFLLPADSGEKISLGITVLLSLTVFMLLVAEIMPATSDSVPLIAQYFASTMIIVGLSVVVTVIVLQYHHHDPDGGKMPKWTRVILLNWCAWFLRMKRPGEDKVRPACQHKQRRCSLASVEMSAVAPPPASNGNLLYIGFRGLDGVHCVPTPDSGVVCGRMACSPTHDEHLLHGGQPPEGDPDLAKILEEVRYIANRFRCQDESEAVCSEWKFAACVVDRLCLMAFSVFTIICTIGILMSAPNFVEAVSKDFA

[5] = Displacement of [3H]methyllycaconitine from chimeric alpha-7nAChR K145R mutant /5HT3A receptor in tsA201 cells; type: cell-based, Homo sapiens; outline: as §1
[6] = target: T2, Neuronal acetylcholine receptor; alpha3/beta4 (Rattus norvegicus, UniProt P04757+P12392); experiment: Displacement of [3H]epibatidine from recombinant rat alpha-3-beta-4 nAChr in HEK293 cell line; type: cell-based
T2 sequence (P04757 whole entry): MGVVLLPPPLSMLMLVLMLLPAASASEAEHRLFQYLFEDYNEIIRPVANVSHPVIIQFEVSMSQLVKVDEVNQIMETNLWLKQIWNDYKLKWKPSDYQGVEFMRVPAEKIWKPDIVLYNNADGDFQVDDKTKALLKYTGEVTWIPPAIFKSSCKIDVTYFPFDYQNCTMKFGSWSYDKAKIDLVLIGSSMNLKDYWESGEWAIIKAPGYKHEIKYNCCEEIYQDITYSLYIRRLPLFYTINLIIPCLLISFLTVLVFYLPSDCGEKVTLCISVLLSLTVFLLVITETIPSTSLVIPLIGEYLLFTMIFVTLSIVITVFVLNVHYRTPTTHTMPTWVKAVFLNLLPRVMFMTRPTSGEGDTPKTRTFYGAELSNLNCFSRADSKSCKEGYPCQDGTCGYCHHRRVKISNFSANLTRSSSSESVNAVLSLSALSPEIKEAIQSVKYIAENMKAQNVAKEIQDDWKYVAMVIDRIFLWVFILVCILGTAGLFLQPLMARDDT
T2 sequence (P12392 whole entry): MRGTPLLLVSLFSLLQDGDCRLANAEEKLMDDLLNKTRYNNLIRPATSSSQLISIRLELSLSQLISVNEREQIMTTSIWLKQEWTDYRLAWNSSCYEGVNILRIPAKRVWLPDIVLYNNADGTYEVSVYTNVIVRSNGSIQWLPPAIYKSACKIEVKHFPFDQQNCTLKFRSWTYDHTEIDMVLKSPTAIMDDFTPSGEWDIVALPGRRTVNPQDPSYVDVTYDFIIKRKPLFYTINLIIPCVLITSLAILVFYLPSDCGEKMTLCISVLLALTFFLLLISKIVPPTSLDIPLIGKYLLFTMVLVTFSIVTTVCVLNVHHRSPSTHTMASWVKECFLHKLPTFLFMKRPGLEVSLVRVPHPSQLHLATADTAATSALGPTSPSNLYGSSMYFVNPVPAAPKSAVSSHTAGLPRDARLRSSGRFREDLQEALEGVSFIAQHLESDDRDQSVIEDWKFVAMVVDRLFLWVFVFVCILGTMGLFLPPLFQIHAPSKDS

[7] = target: T1, Neuronal acetylcholine receptor subunit alpha-7
Target sequence in this assay (P36544 whole entry): as the sequence (P36544 whole entry) above

[8] = Antagonist activity at human alpha7nAChR Y93A mutant co-expressed with human Ric3 in tsA201 cells by FMP assay; type: functional, cell-based
[9] = Displacement of [3H]methyllycaconitine from chimeric alpha-7nAChR N107A mutant/5HT3A receptor in tsA201 cells; type: cell-based, Homo sapiens; outline: as §1
[10] = target: Neuronal acetylcholine receptor; alpha4/beta2 (Rattus norvegicus, UniProt P09483+P12390); experiment: Displacement of [3H]epibatidine from rat recombinant alpha-4-beta-2 nAChR in HEK293 cell line; type: cell-based
Neuronal acetylcholine receptor; alpha4/beta2, sequence (P09483 whole entry): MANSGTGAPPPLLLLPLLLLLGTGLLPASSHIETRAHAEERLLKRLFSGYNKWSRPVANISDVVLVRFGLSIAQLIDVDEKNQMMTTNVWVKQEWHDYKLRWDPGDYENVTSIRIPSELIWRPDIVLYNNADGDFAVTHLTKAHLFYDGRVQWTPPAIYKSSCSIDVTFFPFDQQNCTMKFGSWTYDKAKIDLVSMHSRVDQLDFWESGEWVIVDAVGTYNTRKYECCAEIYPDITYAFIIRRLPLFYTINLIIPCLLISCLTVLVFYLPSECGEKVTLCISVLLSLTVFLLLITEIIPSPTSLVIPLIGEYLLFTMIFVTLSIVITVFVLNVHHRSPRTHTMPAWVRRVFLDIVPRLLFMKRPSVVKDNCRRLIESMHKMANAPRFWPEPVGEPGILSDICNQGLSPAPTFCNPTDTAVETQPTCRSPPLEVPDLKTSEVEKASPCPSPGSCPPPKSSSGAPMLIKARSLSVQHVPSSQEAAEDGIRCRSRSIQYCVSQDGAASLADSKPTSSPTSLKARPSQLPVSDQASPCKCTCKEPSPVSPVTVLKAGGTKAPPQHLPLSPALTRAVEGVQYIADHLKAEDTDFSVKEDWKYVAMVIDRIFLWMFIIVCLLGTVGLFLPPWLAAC
Neuronal acetylcholine receptor; alpha4/beta2, sequence (P12390 whole entry): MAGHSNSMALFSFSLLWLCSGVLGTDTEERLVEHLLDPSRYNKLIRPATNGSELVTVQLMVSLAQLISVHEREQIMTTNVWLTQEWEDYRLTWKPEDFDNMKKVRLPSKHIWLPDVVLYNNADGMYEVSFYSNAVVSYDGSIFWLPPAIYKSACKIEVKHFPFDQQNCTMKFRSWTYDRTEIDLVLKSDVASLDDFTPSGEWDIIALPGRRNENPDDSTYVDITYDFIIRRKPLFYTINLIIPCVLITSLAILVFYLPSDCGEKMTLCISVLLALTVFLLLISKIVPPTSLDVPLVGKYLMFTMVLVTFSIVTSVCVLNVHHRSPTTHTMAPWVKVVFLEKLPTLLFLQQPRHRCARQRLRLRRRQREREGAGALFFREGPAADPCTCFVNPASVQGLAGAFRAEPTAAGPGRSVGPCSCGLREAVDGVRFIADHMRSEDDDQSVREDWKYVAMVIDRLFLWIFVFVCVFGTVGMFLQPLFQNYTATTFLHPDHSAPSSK

[11] = system: tsA201; experiment: Displacement of [3H]methyllycaconitine from chimeric alpha-7nAChR W149Y mutant/5HT3A receptor W149Y mutant in tsA201 cells; type: cell-based; conditions: Homo sapiens; outline: as §1
[12] = Antagonist activity at human alpha-7 nAChR Y188A mutant coexpressed with human Ric3 in tsA201 cells by FMP assay; type: functional, cell-based
[13] = target: T3, 5-hydroxytryptamine receptor 3A (Homo sapiens, UniProt P46098); experiment: Displacement of [3H]GR65630 from human 5HT3A receptor in HEK293 cells; type: cell-based
T3 sequence (P46098 whole entry): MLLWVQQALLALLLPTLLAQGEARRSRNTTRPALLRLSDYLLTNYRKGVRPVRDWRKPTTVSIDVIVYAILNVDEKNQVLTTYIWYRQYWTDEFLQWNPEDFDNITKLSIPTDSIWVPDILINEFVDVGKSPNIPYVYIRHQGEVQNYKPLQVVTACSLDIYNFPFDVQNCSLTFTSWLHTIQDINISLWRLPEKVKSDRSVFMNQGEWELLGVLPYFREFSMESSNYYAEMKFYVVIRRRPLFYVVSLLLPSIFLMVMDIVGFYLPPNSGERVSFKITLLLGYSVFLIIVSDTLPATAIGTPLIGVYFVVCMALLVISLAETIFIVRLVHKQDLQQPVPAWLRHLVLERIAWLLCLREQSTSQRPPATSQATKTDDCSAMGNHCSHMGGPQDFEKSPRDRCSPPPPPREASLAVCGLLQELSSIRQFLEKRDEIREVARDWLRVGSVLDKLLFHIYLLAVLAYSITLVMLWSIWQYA

[14] = cells; type: functional, cell-based; conditions: Homo sapiens, HEK293
[15] = target: Neuronal acetylcholine receptor; alpha4/beta4 (Rattus norvegicus, UniProt P09483+P12392); experiment: Displacement of [3H]epibatidine from recombinant rat alpha-4-beta-4 nAChr in HEK293 cell line; type: cell-based
Neuronal acetylcholine receptor; alpha4/beta4, sequence (P09483 whole entry): as the sequence (P09483 whole entry) above
Neuronal acetylcholine receptor; alpha4/beta4, sequence (P12392 whole entry): as the sequence (P12392 whole entry) above

[16] = target: T2, Neuronal acetylcholine receptor; alpha3/beta4; experiment: Antagonist activity at rat alpha3beta4 nAChR expressed in HEK293 cells by FMP assay; type: functional, cell-based, Homo sapiens; conditions: read-out: IC50
[17] = Displacement of [3H]methyllycaconitine from chimeric alpha-7nAChR D197A mutant/5HT3A receptor in tsA201 cells; type: cell-based, Homo sapiens; outline: as §1
[18] = target: T4, Glycine receptor subunit alpha-1 (Homo sapiens, UniProt P23415); experiment: Antagonist activity at human glycine alpha-1 receptor in HEK293 cells by FMP assay; type: functional, cell-based
T4 sequence (P23415 whole entry): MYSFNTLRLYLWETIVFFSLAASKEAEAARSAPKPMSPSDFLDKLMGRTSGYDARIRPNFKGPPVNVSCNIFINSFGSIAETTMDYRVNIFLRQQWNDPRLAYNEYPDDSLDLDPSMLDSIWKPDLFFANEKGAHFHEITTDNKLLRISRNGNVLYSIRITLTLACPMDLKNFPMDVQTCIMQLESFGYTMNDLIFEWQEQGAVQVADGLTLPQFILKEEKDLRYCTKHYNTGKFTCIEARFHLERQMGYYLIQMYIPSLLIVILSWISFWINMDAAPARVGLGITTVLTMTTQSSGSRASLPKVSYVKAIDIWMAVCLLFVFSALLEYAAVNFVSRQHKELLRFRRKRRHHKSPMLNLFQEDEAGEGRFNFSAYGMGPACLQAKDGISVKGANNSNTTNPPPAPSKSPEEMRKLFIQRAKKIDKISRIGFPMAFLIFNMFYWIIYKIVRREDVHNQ

[19] = Displacement of [3H]methyllycaconitine from chimeric alpha7nAChR W55Y mutant/5HT3A receptor in tsA201 cells; type: cell-based, Homo sapiens; outline: as §1
[20] = Antagonist activity at human alpha-7 nAChR Y195A mutant coexpressed with human Ric3 in tsA201 cells by FMP assay; type: functional, cell-based
[21] = Displacement of [3H]methyllycaconitine from chimeric alpha-7nAChR Y195F mutant/5HT3A receptor in tsA201 cells; type: cell-based, Homo sapiens; outline: as §1
[22] = target: T3, 5-hydroxytryptamine receptor 3A; experiment: Antagonist activity at human 5HT3A receptor expressed in HEK293 cells by FMP assay; type: functional, cell-based; conditions: read-out: IC50
[23] = system: tsA201; experiment: Displacement of [3H]methyllycaconitine from chimeric alpha-7nAChR W55A/Y195A mutant /5HT3A receptor in tsA201 cells; type: cell-based; conditions: Homo sapiens; outline: as §1
[24] = Displacement of [3H]methyllycaconitine from chimeric alpha-7nAChR S148A mutant /5HT3A receptor in tsA201 cells; type: cell-based, Homo sapiens; outline: as §1
[25] = system: tsA201; experiment: Displacement of [3H]methyllycaconitine from chimeric alpha-7nAChR W149A mutant/5HT3A receptor in tsA201 cells; type: cell-based; conditions: Homo sapiens; outline: as §1
[26] = Displacement of [3H]methyllycaconitine from chimeric alpha-7nAChR Y168A mutant/5HT3A receptor in tsA201 cells; type: cell-based, Homo sapiens; outline: as §1
[27] = system: tsA201; experiment: Displacement of [3H]methyllycaconitine from chimeric alpha-7nAChR Y188A mutant/5-HT3A receptor in tsA201 cells; type: cell-based; conditions: Homo sapiens; outline: as §1
[28] = Displacement of [3H]methyllycaconitine from chimeric alpha-7nAChR W55A mutant /5HT3A receptor in tsA201 cells; type: cell-based, Homo sapiens; outline: as §1
[29] = Antagonist activity at human alpha7 nAChR W149Y mutant co-expressed with human Ric3 in tsA201 cells by FMP assay; type: functional, cell-based
[30] = Displacement of [3H]methyllycaconitine from chimeric alpha-7nAChR S150A mutant/5HT3A receptor in tsA201 cells; type: cell-based, Homo sapiens; outline: as §1
[31] = Displacement of [3H]methyllycaconitine from chimeric alpha7nAChR K145A mutant/5HT3A receptor in tsA201 cells; type: cell-based, Homo sapiens; outline: as §1
[32] = system: tsA201; experiment: Displacement of [3H]methyllycaconitine from chimeric alpha-7nAChR Y93A mutant/5HT3A receptor in tsA201 cells; type: cell-based; conditions: Homo sapiens; outline: as §1
[33] = target: T1, Neuronal acetylcholine receptor subunit alpha-7; experiment: Displacement of [3H]methyllycaconitine from human alpha-7 in tsA201 cells coexpressed with 5HT3A receptor; type: cell-based
Target sequence in this assay (P36544 whole entry): as the sequence (P36544 whole entry) above

[34] = target: T1, Neuronal acetylcholine receptor subunit alpha-7; experiment: Antagonist activity at human alpha-7 nAChR in tsA201 cells coexpressed with Ric3 by FMP assay; type: functional, cell-based
Target sequence in this assay (P36544 whole entry): as above

## C[N+]12CC[C@@H]3[C@@H]4[C@@H]5[C@@H](OCC=C(C1)[C@@H]5C[C@@H]32)N1c2ccccc2[C@@]23CC[N+]5(C)CC6=CCO[C@H]([C@@H]([C@H]12)[C@H]6C[C@@H]35)N4c1ccccc1.[I-].[I-] (stereo partly drawn)
[1]
  Ki: 2.9 µM
  pKi: 5.54
[2]
  Ki: 0.66 µM
  pKi: 6.18
[3]
  Ki: 0.33 µM
  pKi: 6.48
[4]; read-out: Ki
  Ki: 0.21 µM
[4]; read-out: pKi (converted)
  Ki: 0.2 µM
[5]
  Ki: 0.43 µM
  pKi: 6.37
[6]
  Ki: 30 µM
[7]
  IC50: 1.5 µM and 1.51 µM
[8]; read-out: IC50
  IC50: 1.3 µM
[8]; read-out: pIC50 (converted)
  IC50: 1.32 µM
[9]
  Ki: 0.33 µM
  pKi: 6.48
[10]; hek293
  pKi: < 4
[10]; read-out: Ki
  Ki: > 100 µM
[11]
  Activity: inactive
[12]; read-out: IC50
  IC50: 2.5 µM
[12]; read-out: pIC50 (converted)
  IC50: 2.45 µM
[13]
  Ki: 11 µM
[14]; read-out: IC50
  IC50: > 100 µM
[14]; read-out: pIC50 (converted)
  IC50: > 100 µM
[15]
  Ki: > 100 µM
[15]; hek293
  pKi: < 4
[16]
  IC50: 30 µM
[17]
  Ki: 0.55 µM
  pKi: 6.26
[18]
  IC50: > 100 µM
[18]; hek293
  pIC50: < 4
[19]
  Ki: 0.3 µM
  pKi: 6.53
[20]; read-out: IC50
  IC50: 7.1 µM
[20]; read-out: pIC50 (converted)
  IC50: 7.08 µM
[21]
  Ki: 0.39 µM
  pKi: 6.41
[22]
  IC50: 30 µM
[23]
  Activity: inactive
[24]
  Ki: 0.79 µM
  pKi: 6.1
[25]
  Activity: inactive
[26]
  Ki: 0.31 µM
  pKi: 6.51
[27]
  Activity: inactive
[28]
  Ki: 0.85 µM
  pKi: 6.07
[29]; read-out: IC50
  IC50: 2.7 µM
[29]; read-out: pIC50 (converted)
  IC50: 2.69 µM
[30]
  Ki: 0.5 µM
  pKi: 6.3
[31]
  Ki: 0.25 µM
  pKi: 6.6
[32]
  Activity: inactive
[33]; read-out: Ki
  Ki: 0.3 µM
[33]; read-out: pKi (converted)
  Ki: 0.316 µM
[34]; read-out: IC50
  IC50: 1.5 µM
[34]; read-out: pIC50 (converted)
  IC50: 1.48 µM

Reference: ChEMBL document CHEMBL1148788 (J Med Chem, 2007)
